Reference: PubChem BioAssay
Active and inactive are the calls of the source.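 How the source made its calls: active means duplicate-averaged activation above buffer control mean plus 5 SD of those controls; inactive means the rest.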

Experiment: thallium flux activation in parental CHO cells, counter-screen for KCNQ1 potentiator project (AID 493006)
Details: parental CHO-K1 cells, FluxOR thallium flux, at 10 µM; active compounds read high
Method in brief: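 Assay system: Untransfected host CHO-K1 cells with FluxOR thallium dye | Probe or stimulus: Potassium/thallium depolarization pulse | Schedule: Overnight 37 °C plating, 90 min RT dye, 20 min compound | Detection: Kinetic thallium-flux fluorescence | Read-out: Max-minus-min fluorescence over baseline, percent of buffer-to-R-L3 span | Benchmarks: Low control buffer, high control R-L3 activator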

| Compound | activation | outcome |
| --- | --- | --- |
| Cc1ccc(OCC(=O)NNC(=S)NC(=O)c2cccs2)c(C)c1 | 195% (active) |  |
| Cc1ccc(-c2nc3c(Cl)cc(Cl)cc3c(=O)n2O)cc1 | 828% (active) |  |
| O=C(CN1C2=NCCCN2c2ccccc21)c1ccc2c(c1)OCO2 |  | inactive |
| CCOc1ccccc1C1CC(=O)Nc2cc3c(cc21)OCCO3 (stereo not drawn) |  | inactive |
| CCOc1ccc(C2C(C#N)=C(N)N(c3sc4c(c3C#N)CCCC4)C3=C2C(=O)CCC3)cc1 (stereo not drawn) |  | inactive |
| COc1ccc(NC(=S)NC(=O)c2ccccc2Cl)cc1 |  | inactive |
| S=c1[nH]nc(-c2cccs2)n1/N=C/c1c(Cl)cccc1Cl |  | inactive |
| S=c1[nH]nc(-c2ccc(Cl)cc2)n1/N=C/C=C/c1ccco1 | 159% (active) |  |
| CCn1c(SCC(=O)NC(=O)NCc2ccco2)nc2sc(C)c(C)c2c1=O | 184% (active) |  |
| O=c1[nH]cc(-c2ccccc2)c(=O)[nH]1 |  | inactive |
| O=C(C1CCCCC1)N(CCN1CCCC1)c1nc2ccccc2s1 |  | inactive |
| CN(C(=O)c1cc(COc2c(F)cccc2F)on1)C1CCOC1 (stereo not drawn) |  | inactive |
| CCOC(=O)c1ccc(Nc2nc(N3CCOCC3)nc(N3CCOCC3)n2)cc1 |  | inactive |
| CC(C)c1ccc(/C=C2\SC(N3CCOCC3)=NC2=O)cc1 |  | inactive |
| CCC(O)(CC)C(=O)NN(C(=O)CCl)c1ccccc1 |  | inactive |
| CCCC(=O)Nc1ccc(S(=O)(=O)N2CCC(c3nc4ccccc4[nH]3)CC2)cc1 |  | inactive |
| O=C1CC(c2cccs2)Cc2nc(NC(=O)C3CC3)ncc21 (stereo not drawn) |  | inactive |
| O=C1/C(=C/c2cccc(F)c2)SC(=S)N1NS(=O)(=O)c1ccccc1 | 146% (active) |  |
